Data published in PMC10979821 (Current pharmaceutical design, 2023).
Entries after “also recorded” stand apart in the source; their conditions may differ. Like-named read-outs stand apart in the source and are kept apart here.

Legend:
[1] = Serum pharmacokinetics of THC and metabolites after inhaled or i.p. THC; format: in vivo, female Sprague Dawley rats
[2] = cited from earlier work
[3] = system: female Sprague Dawley rats; assay: Locomotor activity in OpenField arena after i.p. or inhaled THC; format: in vivo, rat; details: for vertical plane entries (rearing), total: 45 minute session
Summary of the method: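 Separate cohort of adult female rats (n=15): habituation session, then five vehicle or THC days, each 3 days apart. Dosing was 2 mg/kg i.p., or 10 min vapour exposure (0.25 mL of 40 or 160 mg/mL; 0.19 or 0.76 mg/kg). Rats entered the arena immediately for 45 min, n=10–15 per group. Analysis: two-way RM ANOVA (time × treatment), Sidak or Tukey post hoc.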

rodents = details: i.p. injected THC; cited from earlier work
[4] = cited from earlier work; remark: listed apart in the source
[5] = 0.19 mg/kg vaporized/inhaled THC (0.25 mL of 40 mg/mL, 10 min exposure), serum
[6] = 0.76 mg/kg vaporized/inhaled THC (0.25 mL of 160 mg/mL, 10 min exposure), serum
[7] = 2 mg/kg THC i.p., serum, female Sprague Dawley rats
[8] = female, Sprague Dawley, rat, serum, inhaled or intranasal, 0.19 mg/kg
[9] = female, Sprague Dawley, rat, serum, inhaled or intranasal, 0.76 mg/kg
[10] = female, Sprague Dawley, rat, serum, ip, 2 mg/kg

## 11-hydroxy-delta-9-tetrahydrocannabinol [11-OH-THC]
[1]; 0.19 mg/kg vaporized THC, time after conclusion of inhalation
  Tmax: 5 min
[1]; [5]
  Cmax (maximum serum concentration): 14.4 ± 1.4 ng/mL
[1]; 0.76 mg/kg vaporized THC, time after conclusion of inhalation
  Tmax: 5 min
[1]; [6]
  Cmax (maximum serum concentration): 35.6 ± 7.4 ng/mL
[1]; [7]
  Cmax (maximum serum concentration): 84.2 ± 19.3 ng/mL
[1]; 2 mg/kg THC i.p., time post-injection
  Tmax: 20 min
[2]; human, acute inhalation, % of THC
  metabolite level relative to THC: up to 30%

## CCCCCc1cc(O)c2c(c1)OC(C)(C)[C@@H]1CCC(C)=C[C@@H]21 [THC, delta-9-tetrahydrocannabinol]
[1]; 0.19 mg/kg vaporized
  Vss (volume of distribution at steady state): 8.6 L/kg
[1]; 0.76 mg/kg vaporized
  Vss (volume of distribution at steady state): 24.4 L/kg
[1]; [8]
  AUC(0-inf): 87 ng·h/mL
  CL/F: 38.3 mL/min/kg
  Cmax: 43.3 ng/mL
  Tmax: 10 min
  Vd/F: 7.4 L/kg
  half-life: 132 min
  k el: 8.33e-05 s⁻¹
[1]; [9]
  AUC(0-inf): 94.4 ng·h/mL
  CL/F: 142 mL/min/kg
  Cmax: 71.6 ng/mL
  Tmax: 5 min
  Vd/F: 33 L/kg
  half-life: 162 min
  k el: 8.33e-05 s⁻¹
[1]; [10]
  AUC(0-inf): 364 ng·h/mL
  CL/F: 91.7 mL/min/kg
  Cmax: 108 ng/mL
  Tmax: 10 min
  Vd/F: 26.9 L/kg
  half-life: 204 min
  k el: 5.56e-05 s⁻¹
[1]; increasing inhaled THC dose from 0.19 mg/kg to 0.76 mg/kg
  fold-change of Cmax values: 1.6 fold
[3]; 0.19 mg/kg INH THC vs vehicle
  vertical plane entries (rearing), total: Significantly reduced; also recorded: significantly decreased; also recorded: reduced rearing activity
[3]; 0.76 mg/kg inhaled THC vs vehicle, at 20 minutes
  floor plane distance: significantly higher; also recorded: slightly heightened locomotion
[3]; 0.76 mg/kg inhaled THC, over a 45-minute period
  horizontal distance traveled or altered thigmotaxis: minimal effect
[3]; 0.76 mg/kg vaporized THC vs vehicle, at 20 minutes
  center distance travelled: significantly higher; also recorded: increased center distance travelled
[3]; 2 mg/kg i.p. THC vs vehicle
  vertical plane entries (rearing), total: Significantly reduced; also recorded: significant reduction; also recorded: reduced rearing activity
[3]; vaporized THC 0.19 or 0.76 mg/kg vs vehicle
  margin distance, post-hoc comparisons: no significant post-hoc comparisons
rodents
  dose at which horizontal locomotion is affected: ≥ 15 mg/kg
[2]; human clinical study at a similar dose
  plasma concentration Cmax: 73.81 ± 63.09 ng/mL
[2]; human, 6 subjects given the same dose of THC under the same regime
  plasma Cmax values across individual subjects: 70 to 280 ng/mL
[2]; human, acute THC inhalation, whole blood, lowest mean across studies
  mean Cmax of THC: 4 ng/mL
[2]; human, smoked or vaped cannabis at similar doses
  mean Cmax ranges in clinical studies: 4 to 162 ng/mL
[4]; after THC inhalation in males, ref 35 (Hložek et al.)
  time of peak THC brain levels: 15 min
[4]; female Sprague Dawley rats, 5 minutes post-30 minute inhalation of 200 mg/mL THC
  mean Cmax levels of THC: 303 ng/mL
[4]; ref 26 (Baglot et al.)
  time of peak THC brain levels: 30 min

## CCCCCc1cc(O)c2c(c1)OC(C)(C)C1CCC(C(=O)O)=CC21 (stereo not shown) [THC-COOH, 11-nor-9-carboxy-delta-9-tetrahydrocannabinol]
[1]; [5]
  Cmax (maximum serum concentration): 20.9 ± 4.1 ng/mL
[1]; [6]
  Cmax (maximum serum concentration): 19.9 ± 2.2 ng/mL
[1]; [7]
  Cmax (maximum serum concentration): 87.0 ± 21.8 ng/mL
[2]; humans
  time detectable in the bloodstream after administration: ≥ 7 days
